Publication PMC8602434 (Drugs in R&D, 2021)

Tests used:
Assay type in all cases: in vivo
[1] = Rat 28-day toxicology study with toxicokinetic analysis, sc
Outline: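 Male and female CD Sprague Dawley rats (233–264 g male, 172–201 g female). 28-day toxicology study (70 per sex) with daily sc dosing at 0, 1.0, 5.0 or 25.0 mg/kg/day. Blood drawn via sublingual vein, three animals per sex per dose at each time point. Noncompartmental analysis of mean concentration–time data gave AUClast, Cmax, tmax and t½.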

[2] = Mouse pharmacokinetics, single sc or iv dose, plasma LC-MS; settings: for AUC∞: plasma LC-MS
[3] = Healthy volunteers, multiple-dose arm, sc once daily for 7 days; settings: human
Outline: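 Double-blind, placebo-controlled abdominal sc dosing once daily for 7 days: 1.0 or 3.0 mg, cohorts of 10 (8 active, 2 placebo). Serial blood on Day 1 (predose to 24 h), peak/trough on Days 2–6, Day 7 (predose to 16 h), then to 48 h after last dose. Validated bioanalytical method. Noncompartmental: Day 7 values as steady state, AUCτ, accumulation ratio. AEs recorded.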

[4] = 1.0 mg sc once daily, Day 7, geometric mean, n=5
[5] = 1.0 mg sc once daily, Day 7, median, n=5
[6] = 1.0 mg sc once daily, Day 7, median, n=8
[7] = 3.0 mg sc once daily, Day 1, geometric mean, n=7
[8] = 3.0 mg sc once daily, Day 1, geometric mean, n=8
[9] = 3.0 mg sc once daily, Day 1, median, n=7
[10] = 3.0 mg sc once daily, Day 1, median, n=8
[11] = 3.0 mg sc once daily, Day 7, geometric mean, n=8
[12] = 3.0 mg sc once daily, Day 7, mean (SD), n=8
[13] = 3.0 mg sc once daily, Day 7, median, n=6
[14] = 3.0 mg sc once daily, Day 7, median, n=8

F (bioavailability) ([2]; 1 mg/kg sc versus iv): 0.63
t½ ([2]; single 1 mg/kg iv): 12 min
AUC∞ ([2]; single 1 mg/kg iv): 753 ng·h/mL
Cmax ([2]; single 1 mg/kg sc): 703 ng/mL
tmax ([2]; single 1 mg/kg sc): 4.98 min
t½ ([2]; single 1 mg/kg sc): 15.6 min
AUC∞ ([2]; single 1 mg/kg sc): 476 ng·h/mL
Cmax ([2]; single 3 mg/kg sc): 2440 ng/mL
tmax ([2]; single 3 mg/kg sc): 15 min
t½ ([2]; single 3 mg/kg sc): 30 min
AUC∞ ([2]; single 3 mg/kg sc): 1727 ng·h/mL
t½ ([3]; 1.0 mg sc once daily, Day 1, geometric mean, n=6): 246 min
CL/F ([3]; 1.0 mg sc once daily, Day 1, median, n=6): 20.2 L/h
AI (accumulation index) [3, 4]: 1.1
t½ [3, 4]: 402 min
AUCτ ([3]; 1.0 mg sc once daily, Day 7, geometric mean, n=8): 51.2 ng·h/mL
AI (accumulation index) ([3]; 1.0 mg sc once daily, Day 7, mean (SD), n=5): 1.1 (0.1)
AUCτ ([3]; 1.0 mg sc once daily, Day 7, mean (SD), n=8): 52.9 (15.0) ng·h/mL
AI (accumulation index) [3, 5]: 1.1
AUC∞ [3, 5]: 51.8 ng·h/mL
Vd/Fss [3, 5]: 174 L
AUCτ [3, 6]: 48.3 ng·h/mL
tmax [3, 6]: 30 min
AUC∞ [3, 7]: 169.0 ng·h/mL
AUC∞/dose [3, 7]: 56.5 ng·h/mL/mg
Cmax [3, 8]: 53.7 ng/mL
Cmax/dose [3, 8]: 17.9 ng/mL/mg
AUC∞/dose ([3]; 3.0 mg sc once daily, Day 1, mean (SD), n=7): 57.2 (10.2) ng·h/mL/mg
Cmax/dose ([3]; 3.0 mg sc once daily, Day 1, mean (SD), n=8): 18.1 (3.2) ng/mL/mg
AUC∞ [3, 9]: 159.0 ng·h/mL
AUC∞/dose [3, 9]: 53.0 ng·h/mL/mg
CL/F [3, 9]: 18.9 L/h
t½ [3, 9]: 576 min
AUC0–t [3, 10]: 145.0 ng·h/mL
Cmax [3, 10]: 50.0 ng/mL
AI (accumulation index) ([3]; 3.0 mg sc once daily, Day 7, geometric mean, n=6): 1.4
AUCτ [3, 11]: 174.0 ng·h/mL
AUCτ/dose [3, 11]: 58.1 ng·h/mL/mg
Cmax/dose [3, 11]: 19.1 ng/mL/mg
AI (accumulation index) ([3]; 3.0 mg sc once daily, Day 7, mean (SD), n=6): 1.4 (0.2)
AUCτ [3, 12]: 177.0 (36.0) ng·h/mL
AUCτ/dose [3, 12]: 59.1 (12.0) ng·h/mL/mg
Cmax/dose [3, 12]: 19.5 (4.52) ng/mL/mg
AI (accumulation index) [3, 13]: 1.3
AUC∞ [3, 13]: 200.0 ng·h/mL
AUCτ [3, 14]: 171.0 ng·h/mL
AUCτ/dose [3, 14]: 57.1 ng·h/mL/mg
Dose linearity for AUC∞ and Cmax ([3]; multiple-dose arm): inconclusive
Intact drug excreted in the urine ([3]; multiple-dose arm): ≤ 1%
Time after dosing at which Cmax was generally reached (tmax) ([3]; multiple-dose arm): 15 to 45 min
Structure (SMILES): CCCC[C@H](NC(C)=O)C(=O)N[C@H]1CCC(=O)NC[C@@H](C(=O)N[C@@H](Cc2c[nH]c3ccccc23)C(N)=O)NC(=O)[C@H](CCCNC(=N)N)NC(=O)[C@@H](Cc2ccccc2)NC(=O)[C@H](Cc2c[nH]cn2)NC1=O [PL8177]
tmax ([1]; rat F, 1.0 mg/kg sc daily, Day 14 (truncated curve, 3 data points)): 30 min
tmax ([1]; rat F, 1.0 mg/kg sc daily, Day 28): 30 min
tmax ([1]; rat F, 5.0 mg/kg sc daily, Day 14 (truncated curve, 3 data points)): 60 min
tmax ([1]; rat F, 25.0 mg/kg sc daily, Day 14 (truncated curve, 3 data points)): 30 min
tmax ([1]; rat F, 25.0 mg/kg sc daily, Day 28): 30 min
tmax ([1]; rat M, 1.0 mg/kg sc daily, Day 1): 30 min
tmax ([1]; rat M, 1.0 mg/kg sc daily, Day 14 (truncated curve, 3 data points)): 30 min
tmax ([1]; rat M, 1.0 mg/kg sc daily, Day 28): 30 min
tmax ([1]; rat M, 5.0 mg/kg sc daily, Day 14 (truncated curve, 3 data points)): 60 min
tmax ([1]; rat M, 5.0 mg/kg sc daily, Day 28): 30 min
tmax ([1]; rat M, 25.0 mg/kg sc daily, Day 28): 15 min
AEs leading to study discontinuation, serious AEs, or severe AEs ([3]; multiple-dose arm): no reports
Most commonly reported AEs ([3]; multiple-dose arm): injection-site pain, erythema, and induration
